Screening data: PubChem BioAssay, The Scripps Research Institute Molecular Screening Center
Hits are enriched below; roughly 4.6% of the tested compounds scored in any of these assays.
GPR7 antag: human neuropeptides B/W receptor 1 antagonism | GPR7-expressing cells, fluorescence antagonist assay | AID 1861 | P48145 | inhibition, % at 4.4 µM | 290,000 tested, 1.1% active; in the data active means inhibition above about 16%, passing the limit was not always enough;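 further: cells stimulated with the agonist NPW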
OX1R antag-1: antagonists of human orexin 1 receptor | CHO/OX1R cells, Fluo-8 calcium fluorescence, orexin A | inhibition, % at 5 µM | 330,000 tested, 0.43% active | AID 434989;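 active means inhibition above its plate's threshold, mean inhibition of all tested compounds on the plate plus 3 SD, cut at about 37% in these data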
Target sequence (O43613 whole entry, looked up): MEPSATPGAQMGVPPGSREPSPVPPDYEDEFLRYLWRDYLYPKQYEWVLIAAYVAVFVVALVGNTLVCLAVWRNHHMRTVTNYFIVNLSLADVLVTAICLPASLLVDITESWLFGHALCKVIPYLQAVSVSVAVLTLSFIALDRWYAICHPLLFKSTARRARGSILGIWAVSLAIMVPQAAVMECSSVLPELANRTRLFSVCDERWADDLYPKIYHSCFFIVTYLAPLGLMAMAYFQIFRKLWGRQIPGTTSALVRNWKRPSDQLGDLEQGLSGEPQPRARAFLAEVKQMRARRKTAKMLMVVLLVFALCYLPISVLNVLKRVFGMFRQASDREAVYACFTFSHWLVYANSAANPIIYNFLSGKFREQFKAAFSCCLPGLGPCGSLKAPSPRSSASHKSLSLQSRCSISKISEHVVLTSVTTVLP
OX1R antag-2: OX1R (human) antagonism; OX1R-expressing cells, FRET antagonist read-out; inhibition, % at 6.6 µM; 330,000 tested, 1.8% active; AID 485270; in the data active means inhibition mostly above about 38%, no sharp cut-off; inactive means mostly below about 40%
CHO parental Ca: counter-screen: ATP calcium response change in parental CHO cells | parental CHO-K1, ATP-induced calcium, Fluo-8 fluorescence | inhibition, % at 5.6 µM | 330,000 tested, 0.63% active | AID 463079;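 active means inhibition above that plate's mean sample inhibition plus 3 SD, cut at about 26% in these data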
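Assay system – parental CHO cells · Reagent – ATP stimulus · Detection – intracellular calcium via Fluo-8 no-wash fluorescent dye · Evaluation – percent inhibition of ATP-evoked calcium rise, normalized to controls · Controls – ATP wells versus no-ATP DMSO wells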
TAAR1 agonist: human TAAR1 agonism; Q96RJ0; CHO RD-HGA16 TAAR1, Fluo-8 calcium fluorescence; vehicle wells 0%, saturating PEA agonist 100%; activation, % at 3 µM; 360,000 tested, 0.99% active; AID 624467;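 active means activation above the mean activation of all test compounds in the run plus 3 SD, cut at about 38% in these data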
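Assay system – CHO-derived RD-HGA16 cells with stable Gα16 and human TAAR1 · Compound dosing – one-point dosing at 3 µM (nominal) · Incubation – 17-24 h seeding, 75 min 37 °C dye, 30 min RT · Measured by – kinetic Fluo-8 calcium fluorescence · Control set – DMSO vehicle as 0%, PEA at EC100 as 100% · Repeats – single well for each compound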
TAAR1 antagonist: human TAAR1 antagonism; CHO RD-HGA16 TAAR1, Fluo-8 calcium fluorescence, antagonist; inhibition, % at 3 µM; 360,000 tested, 1.5% active; AID 624466;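 active means inhibition above a per-plate cutoff, the mean inhibition of test compounds on that plate plus 3 SD, cut at about 49% in these data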
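Material: CHO RD-HGA16 cells bearing hTAAR1; compound dosing: one-point dosing, 3 µM nominal final; schedule: dye loading 75 min at 37 °C, then 30 min room temperature; measured by: calcium fluorescence with Fluo-8; control set: vehicle and agonist controls; replication: n of 1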
Each line names hits and unclear results; the compound was inactive in the other large screens.

CC(=O)c1sc(NC(=O)C2CCCN2S(=O)(=O)c2ccccc2F)nc1C (configuration not stated)	OX1R antag-2 37 (no result: GPR7 antag)
CC(C)C(=O)Nc1ccc(C(=O)CSc2nnc(C3CC3)n2C2CC2)cc1	none (no result: GPR7 antag)
NC(=O)c1ccc2c(c1)S(=O)(=O)c1ccccc1C2=O	OX1R antag-2 65
Cc1ccc(NC(=O)CN2C(=O)NC3(CCCc4ccccc43)C2=O)c([N+](=O)[O-])c1 (configuration not stated)	OX1R antag-2 54
CCOC(=O)C1=C(C#N)C(C(=O)OCC)c2ncccc21 (configuration not stated)	none (no result: GPR7 antag, OX1R antag-1, OX1R antag-2, CHO parental Ca)
Nc1cc(OC(=O)c2cccs2)nn1S(=O)(=O)c1ccccc1	TAAR1 agonist 39.7
OC(COc1ccc(Br)cc1)CN1CCC(Cc2ccccc2)CC1 (configuration not stated)	TAAR1 agonist 42
COc1ccccc1/C=C/C(=O)OCC(=O)c1c[nH]c2ccccc12	OX1R antag-2 42 (no result: GPR7 antag)
COc1ccccc1C(CNC(=O)C(C)(C)Oc1ccc(Cl)cc1)N1CCCC1 (configuration not stated)	none (no result: GPR7 antag)
Cc1cc(/C=N/n2cnnc2)c(C)n1-c1ccc(OCc2ccccc2F)cc1	CHO parental Ca 56
COc1cc(NCCCn2ccc(NC(=O)OCc3ccccc3)nc2=O)cc(OC)c1OC	none (no result: GPR7 antag, OX1R antag-1, OX1R antag-2, CHO parental Ca)
CCOC(=O)CN1C(=O)S/C(=C/c2ccc(O)c([N+](=O)[O-])c2)C1=O	OX1R antag-2 56.5
Cc1ccc(S(=O)(=O)/N=C(/Nc2ccc([N+](=O)[O-])cc2[N+](=O)[O-])c2ccccc2)cc1	OX1R antag-2 52.0 (no result: GPR7 antag)
c1ccc2c(c1)CCCN2c1nc(N2CCOCC2)nc(N2CCOCC2)n1	none
Cc1ccc(C)c(OCCN2CCOCC2)c1	none
O=C(N/N=C/c1cccc([N+](=O)[O-])c1)c1cc[n+](CCO)cc1	OX1R antag-2 69.0
O=[N+]([O-])c1cccc(-n2cc3ccc([N+](=O)[O-])cc3n2)c1	none (no result: GPR7 antag)
O=C(Nc1ccc2nc(-c3cccs3)c(-c3cccs3)nc2c1)NC1CC1	OX1R antag-2 58
CC(C)c1c(C(=O)N/N=C/c2ccc3c(c2)OCO3)nnn1-c1nonc1N	none
CCOc1[nH]n(-c2ccc(Cl)cc2)c(=O)c1C=Nc1ccc(Cl)cc1	CHO parental Ca 38.0
OCCN1CCN(c2cc(-c3ccccc3)c3ccccc3n2)CC1	none
Cc1ccc(C)c(S(=O)(=O)N(C)c2ccc(OC(=O)C3CCN(C(=O)Nc4ccccc4)CC3)cc2)c1	none (no result: GPR7 antag, OX1R antag-1, OX1R antag-2, CHO parental Ca)
O=[N+]([O-])c1cccc(NC(=S)NCCc2ccccc2)c1	OX1R antag-2 53
Oc1ccccc1/C=N/Nc1nn[nH]n1	none
Cc1ccc(C(=O)N2CCOCC2)cc1S(=O)(=O)N1CCCC1	none
CCOc1ccccc1NC(=O)c1cccc2c1C(=O)N(CCOC)C2	none
FC(F)(F)c1cccc(NC(=S)N2CCN(c3cccc(C(F)(F)F)c3)CC2)c1	CHO parental Ca 69.5
Cc1c(NC(=O)CCCN2C(=O)c3cccc4cccc(c34)C2=O)c(=O)n(-c2ccccc2)n1C	OX1R antag-2 42.4
Cn1ncc2c(Nc3ccc(Cl)c(Cl)c3)ncnc21	OX1R antag-2 65
O=C(Nc1cc(Cl)ccc1-n1cncn1)c1ccc([N+](=O)[O-])o1	OX1R antag-2 48.5 (no result: GPR7 antag)
O=C(Nc1ccc(Cc2ccncc2)cc1)c1cccc([N+](=O)[O-])c1	none
O=C1/C(=C2/NCCN2C2CC(=O)N(c3ccccc3)C2=O)CC/C1=C\c1ccccc1 (configuration not stated)	none
COc1ccc(NC(=O)c2cccc(NC(=O)c3ccccc3)c2)c(OC)c1	none
Cc1cc(NC(=O)Nc2ccc(Cl)cc2)no1	none
CC(=O)c1ccc(Nc2nc(C(N)Cc3ccc(C(F)(F)F)cc3)cs2)cc1 (configuration not stated)	TAAR1 agonist 52 (no result: GPR7 antag, OX1R antag-1, OX1R antag-2, CHO parental Ca)
NC(=O)COC(=O)c1ccc(Oc2ccccc2)cc1	none
COc1c(OC(C)=O)c(=O)n2c3ccccc3c3ccnc1c32	OX1R antag-2 51.9 (no result: GPR7 antag)
Cc1ccc(NC(=O)c2ccc([N+](=O)[O-])o2)c(C)c1	none
COc1ccc(C2(O)CCN(CC(=O)Nc3nc(-c4ccccc4)cs3)CC2)cc1	TAAR1 antagonist 51.3
